IDH1 R132H inh: IDH1 R132H (human) inhibition; O75874; IDH1 R132H reductase, diaphorase/resazurin fluorescence, 60 min; inhibition, % at 10 µM; actives 0.18% (n = 70,000); AID 624101; in the data active = inhibition above about 34%; inconclusive = no clear call, values can overlap the other calls; inactive = below about 11%;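 also: 0% = DMSO and 100% = no enzyme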
Target sequence (O75874 whole entry R132H): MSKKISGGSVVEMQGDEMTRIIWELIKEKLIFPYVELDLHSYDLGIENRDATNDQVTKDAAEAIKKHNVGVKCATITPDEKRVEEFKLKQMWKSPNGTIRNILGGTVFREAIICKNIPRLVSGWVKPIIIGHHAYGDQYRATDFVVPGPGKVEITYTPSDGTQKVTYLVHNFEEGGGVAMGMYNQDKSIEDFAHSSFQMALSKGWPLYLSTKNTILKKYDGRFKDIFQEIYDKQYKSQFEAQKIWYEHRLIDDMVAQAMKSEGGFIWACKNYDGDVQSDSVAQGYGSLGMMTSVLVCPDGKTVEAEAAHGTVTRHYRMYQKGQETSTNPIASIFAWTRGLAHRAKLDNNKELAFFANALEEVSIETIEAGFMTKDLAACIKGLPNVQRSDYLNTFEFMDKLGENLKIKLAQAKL
T cruzi growth-1: blocks T. cruzi growth in NIH3T3 culture; inhibition, % at 8.34 µM; T. cruzi beta-gal in NIH3T3, GalScreen luminescence, 90 h; actives 5.9% (n = 77,000);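 active = mean inhibition above about 93%, with at least 55% of replicates each passing it, limit read from the data, passing the limit was not always enough; inconclusive = only one of those two conditions holds; inactive = neither condition holds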
GASC1 inh: inhibitors of human demethylase GASC-1 KDM4C; Q9H3R0; GST-KDM4C 2-372, H3K9me3 peptide, LANCE TR-FRET; inhibition, % at 12.5 µM; actives 0.15% (n = 96,000);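 active = mean replicate inhibition above about 25%, with at least 55% of replicates also reaching it, limit read from the data, passing the limit was not always enough; inconclusive = only one of those two conditions met; inactive = neither condition met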
Target sequence (Q9H3R0 2-372 limits assumed): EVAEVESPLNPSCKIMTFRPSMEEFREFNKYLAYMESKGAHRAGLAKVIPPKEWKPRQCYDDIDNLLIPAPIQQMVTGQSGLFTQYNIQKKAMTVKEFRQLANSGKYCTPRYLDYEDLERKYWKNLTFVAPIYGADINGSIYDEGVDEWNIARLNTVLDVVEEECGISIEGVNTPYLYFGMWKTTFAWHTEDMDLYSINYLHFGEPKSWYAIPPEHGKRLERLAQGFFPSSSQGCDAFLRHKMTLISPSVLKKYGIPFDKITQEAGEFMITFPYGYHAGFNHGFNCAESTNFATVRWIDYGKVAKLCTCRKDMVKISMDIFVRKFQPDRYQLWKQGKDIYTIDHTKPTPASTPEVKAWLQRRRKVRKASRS
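Material: GST-tagged GASC-1 (JMJD2C) catalytic fragment, aa 2-372. Input: enzyme final amount 10 nM. Medium: HEPES buffer, pH 7.5, plus ascorbate. Reagent: H3K9me3 peptide substrate, Fe(II), 2-oxoglutarate. Doses: single dose. Times: reaction 30 min RT, detection step 1 h RT. Measured by: LANCE TR-FRET. Evaluation: Fall in 671/618 emission ratio as inhibition.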
Pf Dd2 inh: P. falciparum Dd2 growth inhibition; SYBR Green, 72 h; hits give low values; activity change, % at 10 µM; actives 2.3% (n = 94,000); AID 1159554; in the data active = activity change below about -80%; inconclusive = no clear call, values can overlap the other calls
T cruzi growth-2: blocks T. cruzi growth in NIH3T3 host cells. shares compounds with T cruzi growth-1. T. cruzi beta-gal in NIH3T3, GalScreen luminescence, 90 h. inhibition, % at 8.35 µM. actives 72% (n = 5,600). AID 651739;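 active = mean replicate inhibition above about 95% and at least 55% of replicates individually reaching it, limit read from the data; inconclusive = only one of the two criteria is met; inactive = neither criterion is met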
T cruzi growth-3: blocks T. cruzi growth in NIH3T3 host cells; shares compounds with T cruzi growth-1; T. cruzi beta-gal in NIH3T3, GalScreen luminescence, 90 h; inhibition, % at 2.09 µM; actives 21% (n = 5,600); AID 651740;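 active = mean inhibition above about 95%, with at least 55% of replicates also reaching it, limit read from the data; inconclusive = meets just one of the two conditions; inactive = meets neither condition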;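 also: plate controls were neutral control median for no effect and positive control median for full effect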
3T3 cytotox: cytotoxicity in mouse NIH/3T3 fibroblasts. shares compounds with T cruzi growth-1. NIH/3T3 viability, CellTiter-Glo ATP luminescence, 90 h. cytotoxicity (signal decrease), % at 8.35 µM. actives 14% (n = 5,600);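 active = mean signal decrease across replicates above about 35% based on untreated-well scatter, with enough replicates individually passing, limit read from the data; inconclusive = no rule stated though some were filed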;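 also: 0% = median of neutral control wells and 100% = median of positive control wells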
3T3 cytotox 2: cytotoxicity in mouse NIH/3T3 fibroblasts | actives 56% (n = 5,600) | shares compounds with T cruzi growth-1 | NIH/3T3 viability, CellTiter-Glo ATP luminescence, 90 h | AID 651744 | inhibition, % at 24.9 µM;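 active = mean loss of cell viability signal at or above a set limit, and enough replicates individually reaching it; inconclusive = meets only the mean limit or only the replicate share; inactive = meets neither condition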;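 also: 0% = median of neutral control wells and 100% = median of positive control wells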
An asterisk follows results filed as active; ? = inconclusive; nt = no result shown. Sampled rows, rich in hits. Any-hit rate of the full collection: about 5.9%.

SMILES	IDH1 R132H inh	T cruzi growth-1	GASC1 inh	Pf Dd2 inh	T cruzi growth-2	T cruzi growth-3	3T3 cytotox	3T3 cytotox 2
COc1ccc(S(=O)(=O)Nc2ccc3c(c2)C(=O)N([C@@H](C)CO)C[C@@H](C)[C@@H](CN(C)S(=O)(=O)c2ccc(F)cc2)OCCCC[C@@H](C)O3)cc1	0.9	79.4	-0.6	-41.7	nt	nt	nt	nt
CC(C)CC#Cc1ccc2c(c1)O[C@@H](CN(C)C(=O)Cc1ccccc1)[C@@H](C)CN([C@H](C)CO)S2(=O)=O	0.3	127.0*	-2.4	-48.5	98.2*	112.5*	30.3	103.3*
CS(=O)(=O)Nc1ccc2c(c1)[C@H]1C[C@H](CC(=O)NCc3ccncc3)O[C@@H](CO)[C@H]1O2	0.3	102.3*	-1.1	12.2	1.2	11.8	0.5	4.3
COc1ccc(S(=O)(=O)N(C)C[C@H]2Oc3cc(C#CC4CCCC4)ccc3S(=O)(=O)N([C@@H](C)CO)C[C@@H]2C)cc1	nt	40.1	-2.9	?	nt	nt	nt	nt
COc1ccccc1S(=O)(=O)N(C)C[C@H]1Oc2cc(/C=C/c3ccccc3)ccc2S(=O)(=O)N([C@@H](C)CO)C[C@H]1C	0.2	129.2*	0.5	-51.8	101.2*	?	39.7*	33.7*
C[C@H]1CCCCO[C@@H](CN(C)C(=O)Nc2ccc(F)cc2)[C@@H](C)CN([C@@H](C)CO)C(=O)c2cc(NS(=O)(=O)c3cccs3)ccc2O1	0.6	47.4	-1.3	-57.4	nt	nt	nt	nt
O=C(C1CCCC1)N1CCCCN2[C@H](CO)[C@@H](c3ccc(C#CC4CC4)cc3)[C@@H]2C1	nt	113.5*	nt	-0.1	99.1*	74.0	19.4	17.3
COc1cc(O)c(C(=O)CCc2ccc(OC)c(OC)c2)c(OC)c1	-0.2	nt	nt	nt	nt	nt	nt	nt
Cc1sc(NC(=O)COc2ccc3c(C)cc(=O)oc3c2)c(C#N)c1C	0.2	nt	nt	nt	nt	nt	nt	nt
CCC1(C)Cc2c(sc3nnn(CC(=O)Nc4ccc(OC)cc4OC)c(=O)c23)CO1 (stereo unspecified)	-0.1	nt	nt	nt	nt	nt	nt	nt
CC(C)(O)C#Cc1ccc([C@H]2[C@H]3CN(Cc4ccccc4F)CCCCN3[C@H]2CO)cc1	nt	44.4	2.0	-22.0	nt	nt	nt	nt
C[C@H]1CN([C@@H](C)CO)C(=O)Cc2cc(NC(=O)Cc3ccccc3)ccc2O[C@H]1CN(C)Cc1ccc(Cl)c(Cl)c1	-3.3	?	8.1	-11.6	100.3*	59.1	21.3	105.1*
COc1cccc(C#Cc2cnc3c(c2)C(=O)N([C@H](C)CO)C[C@@H](C)[C@H](CN(C)C)O3)c1	3.6	102.1*	-0.9	-49.5	102.1*	43.5	28.6	105.3*
O=C(O)CCCCCC(=O)N/N=C/c1ccccc1Cl	-0.3	nt	nt	nt	nt	nt	nt	nt
CCC(=O)N(C)C[C@@H]1Oc2cc(C#CCC3CCCC3)ccc2S(=O)(=O)N([C@H](C)CO)C[C@H]1C	0.1	94.0	-2.2	-64.2	nt	nt	nt	nt
COc1ccccc1CNC(=O)C[C@H]1CC[C@H]2[C@@H](COC[C@@H](O)CN2Cc2ccc3c(c2)OCO3)O1	nt	17.9	-1.3	4.2	nt	nt	nt	nt
C[C@H]1CN([C@@H](C)CO)S(=O)(=O)c2ccc(C#Cc3ccccc3)cc2O[C@H]1CN(C)C(=O)Nc1ccccc1	0.4	3.0	-0.5	-35.1	nt	nt	nt	nt
CCCC#Cc1ccc([C@H]2[C@@H](C#N)N(C(=O)C3CCCC3)[C@@H]2CO)cc1	nt	102.5*	-3.4	-39.0	100.1*	103.7*	-5.8	15.4
O=C(C[C@H]1C[C@@H]2c3cc(NC(=O)c4ccc5c(c4)OCO5)ccc3O[C@@H]2[C@H](CO)O1)NCc1ccc(Oc2ccccc2)cc1	-0.9	176.7*	-1.7	-18.4	98.7*	38.2	-15.0	44.8*
C[C@@H]1CN([C@@H](C)CO)C(=O)c2cccc(NC(=O)c3ccc(-c4nccs4)cc3)c2O[C@@H]1CN(C)C(=O)Nc1ccc(C(F)(F)F)cc1	-7.7	?	-2.6	-69.6	107.6*	90.6	25.7	98.3*
COc1ccc(C(=O)CC2(O)C(=O)N(Cc3ccccc3)c3ccc(Br)cc32)cc1[N+](=O)[O-] (stereo unspecified)	-0.3	nt	nt	nt	nt	nt	nt	nt
O=C(c1ccc(F)cc1)N1CC[C@@H]2[C@@H](CO)Nc3ccc(-c4ccccc4F)cc3[C@@H]21	nt	109.8*	-2.0	-50.8	104.3*	85.4	26.6	71.1*
C[C@@H]1CCCCO[C@@H](CN(C)Cc2ccc3c(c2)OCO3)[C@@H](C)CN([C@@H](C)CO)C(=O)c2cc(NC(=O)Nc3cccc4ccccc34)ccc2O1	0.5	?	-0.6	-47.1	101.6*	106.4*	14.0	20.6
COc1cccc(-c2ccc3c(c2)[C@@H]2[C@@H](CCN2C(=O)Cc2ccncc2)[C@@H](CO)N3)c1	nt	?	-1.6	-71.3	100.7*	44.4	-18.0	11.3
COC(=O)Cc1c(C)c2cc(Cl)c(OC(C)C(C)=O)cc2oc1=O (stereo unspecified)	0.1	nt	nt	nt	nt	nt	nt	nt
SMILES	IDH1 R132H inh	T cruzi growth-1	GASC1 inh	Pf Dd2 inh	T cruzi growth-2	T cruzi growth-3	3T3 cytotox	3T3 cytotox 2
C[C@@H]1CN([C@H](C)CO)C(=O)CCCn2cc(nn2)CO[C@@H]1CN(C)C(=O)Nc1ccc(C(C)(C)C)cc1	2.4	122.3*	-0.3	1.5	101.0*	-47.5	-2.4	5.8
O=C(c1cccc(F)c1)N1CC[C@H]2[C@H](CO)Nc3ccc(C#Cc4ccccc4)cc3[C@H]21	nt	nt	0.3	-52.9	nt	nt	nt	nt
Cc1nc2ccccc2nc1OCC(=O)c1ccc(Cl)cc1	1.4	nt	nt	nt	nt	nt	nt	nt
O=C(CCNc1ccc(Oc2ccccc2)cc1)c1ccco1	-0.5	nt	nt	nt	nt	nt	nt	nt
COc1ccc(CN(C)C[C@@H]2OCCCC[C@H](C)Oc3ccc(NC(=O)Nc4ccc(OC)cc4)cc3C(=O)N([C@H](C)CO)C[C@H]2C)cc1	nt	66.8	nt	-49.6	nt	nt	nt	nt
CC(C)(O)C(O)Cc1cc2ccc(=O)oc2cc1O (stereo unspecified)	-0.1	nt	nt	nt	nt	nt	nt	nt
COC(=O)c1c(NC(=O)CSc2ccccn2)sc2c1CCC2	0.0	nt	nt	nt	nt	nt	nt	nt
Cc1ccc(-c2ccc3c(c2)O[C@H](CN(C)Cc2ccncc2)[C@H](C)CN([C@H](C)CO)S3(=O)=O)cc1	52.2*	108.7*	nt	-15.1	97.6*	75.4	49.1*	47.1*
Cc1ccc(-c2ccc([C@H]3[C@H]4CN(S(=O)(=O)c5cccc(C)c5)CCCCN4[C@H]3CO)cc2)cc1	nt	86.2	nt	-1.7	nt	nt	nt	nt
N#C[C@@H]1[C@@H](c2ccc(C#Cc3cccnc3)cc2)[C@@H](CO)N1C(=O)C1CCCCC1	nt	102.6*	-3.7	-24.4	68.3	23.2	-10.2	21.6
O=C(NC1CCCC1)c1c(NC(=O)c2cc(-c3ccccn3)nc3ccccc23)sc2c1CCC2	-0.1	nt	nt	nt	nt	nt	nt	nt
CO[C@@H]1CN(C)C(=O)c2cc(NC(=O)c3nc4ccccc4s3)ccc2OC[C@H](C)N(Cc2ccncc2)C[C@@H]1C	0.1	99.0*	0.0	nt	89.9	44.0	-15.4	61.1*
Cc1cc(I)ccc1NC(=O)CN(c1ccc(Cl)c(Cl)c1)S(C)(=O)=O	-0.1	nt	nt	nt	nt	nt	nt	nt
C[C@H](CO)N1C[C@H](C)[C@@H](CN(C)C(=O)c2ccc3c(c2)OCO3)Oc2cc(/C=C/c3ccccc3)ccc2S1(=O)=O	nt	118.9*	-4.1	-70.9	103.7*	51.7	8.1	45.1*
COc1cccc(S(=O)(=O)N2C[C@H](O)COC[C@H]3O[C@@H](CC(=O)N4CCOCC4)CC[C@@H]32)c1	nt	?	0.2	0.1	12.5	13.9	10.8	1.3
